Compounds with a hit are over-represented: about 3.5% of the library has one in this group of screens.
SIAE primary = inhibitors of human sialic acid acetylesterase SIAE; Q9HAT2; SIAE FP-Rh probe binding, fluorescence polarization; inhibition, % at 9.66 µM; 370,000 compounds, 0.69% hits;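 active = inhibition above a cutoff: mean of compounds within the control limits plus 3 SD of those, cut at about 17% in these data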;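 also: 0% = plate median of compound wells and 100% = probe without SIAE protein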
Target sequence (Q9HAT2 whole entry, looked up): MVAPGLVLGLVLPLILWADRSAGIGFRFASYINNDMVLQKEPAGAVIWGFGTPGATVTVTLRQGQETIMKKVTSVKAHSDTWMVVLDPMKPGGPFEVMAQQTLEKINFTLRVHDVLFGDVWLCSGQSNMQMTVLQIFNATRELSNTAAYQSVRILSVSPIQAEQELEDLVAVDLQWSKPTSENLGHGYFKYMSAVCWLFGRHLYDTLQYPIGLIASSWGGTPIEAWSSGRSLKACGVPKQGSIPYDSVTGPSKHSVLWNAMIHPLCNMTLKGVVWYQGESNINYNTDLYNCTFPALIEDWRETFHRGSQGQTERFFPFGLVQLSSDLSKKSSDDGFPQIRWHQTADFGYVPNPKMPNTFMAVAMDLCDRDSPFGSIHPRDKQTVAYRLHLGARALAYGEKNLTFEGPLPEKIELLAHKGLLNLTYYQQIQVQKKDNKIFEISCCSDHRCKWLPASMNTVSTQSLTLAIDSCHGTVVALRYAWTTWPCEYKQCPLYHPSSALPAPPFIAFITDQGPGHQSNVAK
ABHD4 inh = inhibits mouse alpha/beta hydrolase domain 4; purified mABHD4, FP-Rh probe fluorescence polarization; inhibition, % at 8.92 µM; 370,000 compounds, 0.54% hits;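 active = inhibition exceeding the mean over every tested compound plus 3 SD, cut at about 30% in these data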;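 also: 0% = plate median of compound wells and 100% = S159A mutant with DMSO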
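Assay system: Wild-type mouse ABHD4 protein | Medium: HEPES pH 7.0 buffer, 150 mM NaCl, 0.01% Pluronic F-127 | Incubation: Enzyme–compound pre-incubation 45 min, then probe 60 min, both 25 °C | Technique: Fluorescence polarization with parallel and perpendicular emission, 525/598 nm | Evaluation: % inhibition of FP-Rh probe binding versus controls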
HTRA1 inh = blocks human HTRA1 serine peptidase; Q92743; recombinant HTRA1, FP-rhodamine activity-based probe, fluorescence polarization; inhibition, % at 5.96 µM; 340,000 compounds, 0.5% hits; in the data active = inhibition above about 36%;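 also: 0% = enzyme with DMSO and 100% = wells lacking enzyme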
PRMT1 FP inh = PRMT1 (human) inhibition, primary screen. recombinant PRMT1, activity-based probe fluorescence polarization. inhibition, % at 2.79 µM. 370,000 compounds, 1.3% hits;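 active = inhibition above about 21% made by adding two undisclosed values, limit read from the data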
rCAG binder = binds r(CAG) RNA repeats | r(CAG) RNA repeat, TO-PRO-1 dye displacement fluorescence | AID 651821 | inhibition, % at 3 µM | 370,000 compounds, 1.3% hits;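 active = inhibition above the plate cutoff, the mean of all test compounds on that plate plus 3 SD, cut at about 35% in these data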;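 also: 0% = DMSO alone and 100% = 100 µM mitoxantrone as full dye displacement; higher means more dye released from RNA so lower well fluorescence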
TCR CD3 inh = human TCR-CD3 binding inhibition. TAMRA-labeled TCR probe fluorescence, biochemical. inhibition, % at 9.4 µM. 360,000 compounds, 0.37% hits; in the data active = inhibition above about 19%;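 also: recombinant mutant TCR 2C K166C tagged with TAMRA read by polarization; 0% = receptor in buffer alone and 100% = receptor with positive control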
Active calls of the source: *; · = no result given.

SMILES	SIAE primary	ABHD4 inh	HTRA1 inh	PRMT1 FP inh	rCAG binder	TCR CD3 inh
C[C@H]1C2CC(OC(=O)NCCCc3ccccc3)C(C2)[C@H]2CCCCN21 (stereo partly drawn)	-1.0	3.8	·	2.5	0.8	·
CCn1c(SCC(=O)c2ccc(-c3ccccc3)cc2)nnc1-c1ccccc1OC	-3.5	-19.2	·	-2.2	4.7	·
CCC1(C)Cc2ccccc2/C(=C/C(=O)N2CCCCC2)N1 (stereo not drawn)	3.0	18.1	1.2	22.2*	-6.9	4.4
O=C(N/N=C/c1ccccn1)c1sc2ccccc2c1Cl	-13.9	-2.3	3.2	-0.6	7.6	-9.1
Cc1cccc(NC2=C(NC(=O)c3ccccc3)C(=O)c3ccccc3C2=O)c1	13.4	15.4	9.3	29.2*	7.0	6.7
OCCN1CCN(C(=S)c2ccc(Br)cc2)CC1	-2.2	4.8	-2.0	21.6*	-0.3	0.6
COC(=O)c1ccc(Cn2ccc3ccc(-c4ccc5ccn(C(=O)c6ccccc6)c5c4)cc32)cc1	-3.4	2.1	·	0.6	13.0	·
COc1ccc(Cc2c(O)nc(SCC(C)C)[nH]c2=O)cc1	-9.5	-0.5	-2.6	4.3	-2.3	-2.2
COCCN=C1NC(=O)C(CC(=O)Nc2cccc(Cl)c2C)S1 (stereo not drawn)	-0.5	-7.5	·	24.3*	5.4	-3.8
COC(=O)c1cc(-c2cccc3ccccc23)c(=O)n2c1CCC2	5.2	-7.2	·	-3.5	1.2	·
CCCC(C)NC(=O)CC1Oc2ccccc2NC1=O (stereo not drawn)	0.8	-3.1	·	3.8	5.5	·
O=C(O)/C(=C\c1ccc(-c2ccccc2[N+](=O)[O-])o1)c1ccccc1	9.5	11.7	-8.6	2.4	19.0	2.7
Nc1cc2nsnc2cc1Br	5.3	19.0	36.1	40.4*	5.5	1.9
COc1ccc(Cc2c(O)nc(SCC(=O)c3ccc(OC)cc3)[nH]c2=O)cc1	-4.5	4.6	-1.0	21.9*	7.8	-5.6
Cc1ccc(NC(=O)c2sc3nc(N4CCOCC4)c4c(c3c2N)CC(C)(C)OC4)cc1	3.2	-9.0	-5.7	22.1*	11.1	-11.0
CCOc1ccc(-n2ccc(=O)c(C(=O)Nc3ccc(S(=O)(=O)Nc4nccs4)cc3)n2)cc1	-9.0	0.9	-2.7	0.5	68.1*	-2.7
COC(=O)C1CN(Cc2ccc(Cl)cc2)CCS(=O)(=O)N1Cc1cn(Cc2ccc(Cl)cc2)nn1 (stereo not drawn)	-3.3	-7.9	·	-1.8	-1.2	·
COc1ccc(Cc2nnc(NS(=O)(=O)c3ccccc3)s2)cc1	-3.7	-0.6	-2.7	2.1	23.8	-2.8
O=C(NC1CCCCN(Cc2cccc(F)c2)C1=O)c1ccc(-c2ccccc2)cc1 (stereo not drawn)	-4.2	-13.3	·	3.1	5.5	·
CCOc1ccc(NC(=O)c2sc3nc(N4CCOCC4)c4c(c3c2N)CC(C)(C)OC4)cc1	-5.9	4.8	-0.6	3.1	3.5	5.1
CCN(CC)C1CC(=O)N(c2ccc(Br)cc2)C1=O (stereo not drawn)	8.9	1.9	-1.5	46.2*	7.0	2.6
NC(=O)c1c(NC(NC(=O)c2ccco2)C(=O)c2ccc(Cl)cc2)sc2c1CCCC2 (stereo not drawn)	9.7	7.3	9.0	24.3*	13.2	3.0
CNc1cccccc1=S	3.3	15.1	10.8	26.3*	13.1	8.6
C#Cc1cccc(OC[C@@H](O)CN2CCC(C(O)(c3ccccc3)c3ccccc3)CC2)c1	-1.0	0.4	·	2.1	2.0	·
COc1ccc2cc3[n+](cc2c1O)CCc1cc2c(cc1-3)OCO2	20.5*	31.5*	·	11.3	17.0	24.5*
SMILES	SIAE primary	ABHD4 inh	HTRA1 inh	PRMT1 FP inh	rCAG binder	TCR CD3 inh
COC(=O)c1cccc(NC(=O)/C(=C\c2ccco2)NC(=O)c2ccco2)c1	-10.0	0.9	-1.3	24.6*	18.7	-2.5
Cc1ccc(Nc2c([N+](=O)[O-])ccc3nonc23)c(C)c1	11.9	-0.5	-6.5	-3.8	-2.6	-5.2
COc1cc2c(cc1NC(=O)Nc1ccccc1)oc1ccccc12	-8.2	-30.2	-5.6	-1.2	35.1*	-3.6
CC(=O)c1ccc(NC(=O)NC2CCCCN(Cc3ccc(Cl)cc3)C2=O)cc1 (stereo not drawn)	-11.4	-3.7	·	-3.5	5.3	·
CN(Cc1ccccc1)S(=O)(=O)c1cccc(C(=O)OCc2cccc(C(F)(F)F)c2)c1	-0.8	-0.2	·	0.4	3.9	·
O=C(OCC#CCSc1nnc(-c2cccc3ncccc23)o1)c1ccc(F)cc1	-1.9	-0.6	·	3.4	·	·
COC(=O)c1c(NS(C)(=O)=O)sc2c1CCCC2	2.3	0.9	-2.2	2.3	4.8	-5.2
Nc1[nH]n(-c2ccccc2)c(=O)c1N=Nc1ccccc1	10.6	26.3	25.1	-1.2	5.3	3.3
O=C(c1ccc(Cl)cc1)C1CCN(c2ncnc3sccc23)CC1	-3.2	-6.3	·	3.5	·	·
Nc1c(C(=O)NC2CC2)sc2nc3c(c(-c4ccco4)c12)CC/C3=C/c1ccco1	·	·	53.9*	·	·	·
O=C(NCc1ccco1)c1cccc2c1C(=O)c1ccc(/C=C/c3ccccc3)cc1S2(=O)=O	-3.8	6.0	-36.9	28.8*	39.4*	-2.1
COc1cc(NS(=O)(=O)c2ccc(NC(=O)/C(=C\c3ccccc3OC)NC(=O)c3ccccc3)cc2)nc(OC)n1	-13.4	-6.0	-20.5	1.4	63.1*	8.8
Cc1cccc(NC(=S)N(Cc2ccc(Cl)cc2)Cc2ccc(C(=O)O)cc2)c1	0.9	-3.4	-3.9	-2.1	27.1	4.6
c1ccc(CCn2nnnc2CN2CCCc3ccccc32)cc1	1.0	-11.8	-3.6	24.8*	1.3	-5.5
O=C(NC1CCCCC1)Oc1cc2oc(=O)sc2cc1Br	12.2	33.5*	9.2	82.4*	32.6	1.5
CCc1ccc2[nH]c(=O)c(CN(Cc3ccccc3OC)Cc3nnnn3Cc3ccco3)cc2c1	-9.9	-23.3	-67.0	23.4*	10.9	4.7
O=C1OC(c2cccs2)Sc2ccccc21 (stereo not drawn)	2.8	3.4	·	24.6*	1.9	2.1
COc1ccc(OC[C@@H](O)CN2CCC(C(O)(c3ccccc3)c3ccccc3)CC2)cc1	-8.5	-5.4	·	-2.9	0.5	·
CC(=O)OCC1=C(C(=O)O)N2C(=O)C(NC(=O)CC(C)c3ccccc3)C2SC1 (stereo not drawn)	4.7	7.7	3.6	21.9*	11.5	-4.8

High-throughput results from PubChem BioAssay.
